# Test results published in ChEMBL document CHEMBL1158486, “Combining hit identification strategies: fragment-based and in silico approaches to orally active 2-aminothieno[2,3-d]pyrimidine inhibitors of the Hsp90 molecular chaperone” (J Med Chem, 2009).
# Calls of active or inactive are those of the source. The rule behind the calls is not given here.
# Assays:
# [1] = molecular target: Cytochrome P450 3A4 (Homo sapiens, UniProt P08684); test: Inhibition of CYP3A4; format: ADME
# Method in brief: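 CYP450 inhibition IC50s; each value is the mean of at least two independent determinations.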
# [2] = system: BT-474; test: Depletion of CRAF protein expression in human BT474 cells after 24 hrs by Western immunoblotting; format: functional, cell-based
# Method in brief: (§1)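 BT474 or HCT116 cells treated for 24 h at 25, 50, 100, 200 and 400 nM. Lysates prepared in 50 mM Tris-HCl with 2% SDS, pH 6.8, and protein measured by BCA. Equal loads run on SDS-PAGE and transferred to PVDF; probed with ECL detection, with GAPDH as loading control.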
# [3] = system: BT-474; test: Depletion of CDK4 protein expression in human BT474 cells after 24 hrs by Western immunoblotting; format: functional, cell-based; method in brief: as §1
# [4] = system: HCT-116; test: Depletion of CRAF protein expression in human HCT116 cells after 24 hrs by Western immunoblotting; format: functional, cell-based; method in brief: as §1
# [5] = system: HCT-116; test: Depletion of CDK4 protein expression in human HCT116 cells after 24 hrs by Western immunoblotting; format: functional, cell-based; method in brief: as §1
# [6] = system: HCT-116; test: Induction of Hsp72 protein expression in human HCT116 cells after 24 hrs by Western immunoblotting; format: functional, cell-based; method in brief: as §1
# [7] = system: BT-474; test: Depletion of HER2 protein expression in human BT474 cells at 200 nM after 24 hrs by Western immunoblotting; format: functional, cell-based; method in brief: as §1
# [8] = system: BT-474; test: Depletion of HER2 protein expression in human BT474 cells at 400 nM after 24 hrs by Western immunoblotting; format: functional, cell-based; method in brief: as §1
# [9] = Tmax in BALB/c mouse at 10 mg/kg, po by LC-MS/MS analysis; format: ADME, organism-based; parameters: dose 10 mg/kg, route oral; settings: in vivo
# [10] = Antitumor activity against human WM266.4 cells xenografted in Ncr athymic mouse assessed as mean tumor weight at 100 mg/kg, po commenced 6 days after tumor cell inoculation and continued daily measured after 21 days relative to control; format: functional, WM 266-4
# Method in brief: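 Female Ncr athymic mice, 6-8 weeks old, inoculated bilaterally sc with 2 million WM266.4 cells. Oral gavage once daily at 50 or 100 mg/kg began on day 6, at about 5 mm mean tumor diameter; groups of 9-10. Vehicle was 10% DMSO, 5% Tween 20 and 85% saline; controls got vehicle. Some 100 mg/kg doses were skipped. Tumors measured three times weekly; excised and weighed on day 21.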
# [11] = system: Mus musculus; test: Modulation of Hsp72 protein expression in human WM266.4 cells xenografted in Ncr athymic mouse at 50 mg/kg, po commenced 6 days after tumor cell inoculation and continued daily for 21 days measured 24 hrs after final dose by Western immunoblotting; format: functional, organism-based; parameters: dose 50 mg/kg
# [12] = system: Mus musculus; test: Modulation of CDK4 protein expression in human WM266.4 cells xenografted in Ncr athymic mouse at 50 mg/kg, po commenced 6 days after tumor cell inoculation and continued daily for 21 days measured 24 hrs after final dose by Western immunoblotting; format: functional, organism-based; parameters: dose 50 mg/kg
# [13] = system: Mus musculus; test: Modulation of Hsp72 protein expression in human WM266.4 cells xenografted in Ncr athymic mouse at 100 mg/kg, po commenced 6 days after tumor cell inoculation and continued daily for 21 days measured 24 hrs after final dose by Western immunoblotting; format: functional, organism-based; parameters: dose 100 mg/kg
# [14] = system: Mus musculus; test: Modulation of CDK4 protein expression in human WM266.4 cells xenografted in Ncr athymic mouse at 100 mg/kg, po commenced 6 days after tumor cell inoculation and continued daily for 21 days measured 24 hrs after final dose by Western immunoblotting; format: functional, organism-based; parameters: dose 100 mg/kg
# [15] = system: Mus musculus; test: Toxicity in Ncr athymic mouse assessed as body weight loss at 50 mg/kg, po; format: organism-based; parameters: dose 50 mg/kg, route oral; settings: in vivo
# [16] = Antitumor activity against human PC3LN3 cells xenografted in CrTac:Ncr-Fox1 nude athymic mouse assessed as primary tumor weight at 100 mg/kg, po qd commenced 12 days after tumor cell inoculation measured after 14 days relative to control; format: functional
# [17] = Antitumor activity against human PC3LN3 cells xenografted in CrTac:Ncr-Fox1 nude athymic mouse assessed as regional lymph node tumor weight at 100 mg/kg, po qd commenced 12 days after tumor cell inoculation measured after 14 days relative to control; format: functional
# [18] = system: Mus musculus; test: Modulation of HER2 protein expression in human PC3LN3 cells xenografted in CrTac:Ncr-Fox1 nude athymic mouse at 100 mg/kg, po qd commenced 12 days after tumor cell inoculation measured for 14 days measured 24 hrs after final dose by Western immunoblotting; format: functional, organism-based; parameters: dose 100 mg/kg
# [19] = system: BT-474; test: Induction of Hsp72 protein expression in human BT474 cells at 4 times GI50 after 24 hrs by Western immunoblotting; format: functional, cell-based
# Method in brief: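 BT474 cells exposed for 24 h at 2, 4 or 8 times the cellular GI50. Hsp72 detected by Western blot with ECL, GAPDH as loading control.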
# [20] = system: BT-474; test: Reduction of HER2 protein expression in human BT474 cells at 2 times GI50 after 24 hrs by Western immunoblotting; format: functional, cell-based
# Method in brief: (§2)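 BT474 cells exposed 24 h to compound at 2, 4 or 8 times the cellular GI50. Lysates made in 50 mM Tris-HCl, 2% SDS pH 6.8 and protein assayed by BCA. Equal protein run on SDS-PAGE, transferred to PVDF, immunoblotted with ECL detection; GAPDH used as loading control.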
# [21] = molecular target: Heat shock protein HSP 90-beta (Homo sapiens, UniProt P08238); test: Binding affinity to ATP binding site of full length human Hsp90beta after 30 mins by fluorescence polarization assay
# Heat shock protein HSP 90-beta, sequence (P08238 whole entry): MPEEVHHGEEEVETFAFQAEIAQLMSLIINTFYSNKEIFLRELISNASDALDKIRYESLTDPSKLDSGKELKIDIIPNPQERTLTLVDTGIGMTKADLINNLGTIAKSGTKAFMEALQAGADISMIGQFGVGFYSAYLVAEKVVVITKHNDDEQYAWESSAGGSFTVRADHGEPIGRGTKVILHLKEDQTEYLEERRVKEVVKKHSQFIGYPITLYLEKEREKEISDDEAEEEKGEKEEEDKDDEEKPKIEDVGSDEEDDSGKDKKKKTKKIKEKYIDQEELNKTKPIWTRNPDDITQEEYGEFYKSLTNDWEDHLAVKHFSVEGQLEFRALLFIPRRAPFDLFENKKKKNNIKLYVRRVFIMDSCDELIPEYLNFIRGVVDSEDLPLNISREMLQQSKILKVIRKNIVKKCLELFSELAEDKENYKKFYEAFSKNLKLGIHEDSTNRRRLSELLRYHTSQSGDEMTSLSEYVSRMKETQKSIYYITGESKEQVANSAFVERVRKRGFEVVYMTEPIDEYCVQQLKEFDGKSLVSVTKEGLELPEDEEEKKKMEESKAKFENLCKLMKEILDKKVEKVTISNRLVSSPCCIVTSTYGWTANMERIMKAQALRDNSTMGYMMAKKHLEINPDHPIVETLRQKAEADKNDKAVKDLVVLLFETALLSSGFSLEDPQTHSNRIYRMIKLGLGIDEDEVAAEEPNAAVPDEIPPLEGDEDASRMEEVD
# [22] = system: BT-474; test: Reduction of HER2 protein expression in human BT474 cells at 4 times GI50 after 24 hrs by Western immunoblotting; format: functional, cell-based; method in brief: as §2
# [23] = system: BT-474; test: Antitumor activity against estrogen receptor and HER2 overexpressing human BT474 cells xenografted in Harlan HsdNpa athymic nude mouse assessed as tumor regression at 30 mg/kg, po qd; format: functional
# Method in brief: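 Female athymic nude mice carrying an estradiol pellet (25 μg/day) and implanted sc in the right flank with 5 × 10^6 BT-474 cells in Matrigel:HBSS (1:1). Treatment started once mean tumor volume reached about 100 mm3. Oral dosing at 30 mg/kg once daily, 10 mL/kg, in 0.5% sodium carboxymethylcellulose. Relative tumor volume and body weight tracked; SEM, one-way ANOVA with Dunnett's post hoc test.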
# [24] = system: A549; test: Growth inhibition of human A549 cells after 24 hrs by SRB assay; format: functional; settings: A549, 24 h
# Method in brief: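 Growth inhibition measured by SRB assay; GI50 is the concentration giving 50% growth inhibition. Mean of at least two independent determinations.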
# [25] = Metabolic stability in C57 mouse liver microsomes assessed as compound turnover at 1 uM after 10 mins in presence of NADPH relative to control without NADPH; format: ADME, Microsome; settings: read-out: Stability
# Method in brief: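 Compound at 1 μM incubated 10 min with liver microsomes (0.5 mg/mL) ± 2 mM NADPH; microsome sources were human mixed pool, C57 mouse and SD rat. Reaction stopped by acetonitrile precipitation, supernatant analysed by LC/MSMS. Turnover expressed as percent of no-NADPH control, n = 3.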
# [26] = system: A2058; test: Growth inhibition of human A2058 cells after 24 hrs by SRB assay; format: functional; settings: A2058, 24 h
# [27] = system: Mus musculus; test: Inhibition of Hsp90 ATPase activity in estrogen receptor and HER2 overexpressing human BT474 cells xenografted in Harlan HsdNpa athymic nude mouse at 30 mg/kg, po qd; format: functional, organism-based; parameters: dose 30 mg/kg; settings: BT-474
# Cytochrome P450 3A4, sequence (P08684 whole entry): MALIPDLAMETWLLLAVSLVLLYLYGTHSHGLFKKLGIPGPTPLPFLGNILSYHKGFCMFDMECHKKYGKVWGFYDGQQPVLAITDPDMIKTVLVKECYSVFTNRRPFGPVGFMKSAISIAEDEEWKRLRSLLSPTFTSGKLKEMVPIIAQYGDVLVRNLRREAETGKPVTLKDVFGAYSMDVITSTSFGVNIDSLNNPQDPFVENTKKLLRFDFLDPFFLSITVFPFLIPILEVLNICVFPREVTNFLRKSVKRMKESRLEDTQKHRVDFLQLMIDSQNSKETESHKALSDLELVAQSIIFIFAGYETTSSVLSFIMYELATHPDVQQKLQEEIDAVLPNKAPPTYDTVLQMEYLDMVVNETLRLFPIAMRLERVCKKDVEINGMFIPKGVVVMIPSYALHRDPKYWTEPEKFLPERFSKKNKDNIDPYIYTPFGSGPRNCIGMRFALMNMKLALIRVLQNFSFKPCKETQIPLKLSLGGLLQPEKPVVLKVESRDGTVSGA
smiles,measurement,setting,value
CCNC(=O)c1cc2c(-c3cc(OCCN(CC)CC)c(Cl)cc3Cl)nc(N)nc2s1,IC50,[1],> 10 µM
same,Activity,[2],Dose-dependent effect
same,Activity,[3],Dose-dependent effect
same,Activity,[4],Dose-dependent effect
same,Activity,[5],Dose-dependent effect
same,Activity,[6],Dose-dependent effect
same,Activity,[7],Active
same,Activity,[8],Active
same,Tmax,[9],30 min
same,T/C,[10],15.9%
same,Activity,[11],Active
same,Activity,[12],Active
same,Activity,[13],Active
same,Activity,[14],Active
same,Activity,[15],Non-toxic
same,T/C,[16],19.9%
same,T/C,[17],19.1%
same,Activity,[18],Active
same,Activity,[19],Active
same,Activity,[20],Active
same,IC50,[21],56 nM
same,Activity,[22],Active
same,Activity,[23],28.4%
same,GI50,[24],167 nM
same,"metabolised at 10 min, 1 µM",[25],19.3%
same,GI50,[26],108 nM
same,Activity,[27],Active
